Some of the results follow.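 Rule for the calls: active = activation above 40%, taking the highest of four retests; inactive = the rest.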
Target: Apelin receptor (Homo sapiens) (UniProt P35414)
Test: agonists of human apelin receptor APJ, confirmation, cell-based, single concentration, CHO-K1, beta-arrestin, luminescence (AID 2764);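 note: plate controls were DMSO wells for no effect and apelin-13 at 10 nM for full effect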
Conditions: CHO-K1 APJ PathHunter beta-arrestin, at 20 µM, active compounds read high
Method in brief: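 Material: CHO-K1 cells with tagged APJ and beta-arrestin; Technique: chemiluminescence from beta-gal fragment complementation, detection reagent; Incubation: 90 min compounds at 25 °C, then 60 min detection; Probe or stimulus: no added agonist in test wells, apelin-13 10 nM as reference; Dosing: single dose, compounds 20 µM final, 1% DMSO.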

Apelin receptor (Homo sapiens), sequence (P35414 whole entry, looked up): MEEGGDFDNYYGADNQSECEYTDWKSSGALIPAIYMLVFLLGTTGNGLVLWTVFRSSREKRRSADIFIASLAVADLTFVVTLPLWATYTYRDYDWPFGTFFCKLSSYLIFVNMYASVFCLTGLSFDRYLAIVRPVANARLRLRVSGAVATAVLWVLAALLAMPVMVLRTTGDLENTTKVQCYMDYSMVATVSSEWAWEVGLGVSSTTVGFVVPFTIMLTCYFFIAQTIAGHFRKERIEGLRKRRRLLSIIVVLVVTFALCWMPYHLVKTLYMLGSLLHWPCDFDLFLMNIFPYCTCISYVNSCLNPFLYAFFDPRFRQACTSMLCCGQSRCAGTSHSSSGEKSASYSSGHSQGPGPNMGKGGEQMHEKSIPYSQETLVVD

activation, inactive:
CCCc1ccc(OCc2ccc(C(=O)N/N=C/c3cccc([N+](=O)[O-])c3)o2)c(OC)c1 19.3%, CCOc1cc2[nH]c(=S)n(CCCN3CCCC3=O)c(=O)c2cc1OCC 20.1%, Nc1nc(-c2sc3nc4c(cc3c2N)CCCC4)nc(N2CCOCC2)n1 15%, CC(=O)N1CCCc2cc(S(=O)(=O)N3CCCC(C(=O)N4CCN(c5cccc(Cl)c5)CC4)C3)ccc21 (configuration not stated) 27.4%, O=C(CSc1nc(Nc2ccccc2)nc(N2CCOCC2)n1)Nc1cc(Cl)ccc1O 15.9%, CCCCCCc1cc2cc(-c3nnc(-c4ccccc4)o3)c(=O)oc2cc1O -0.485%, COc1ccc(C(=O)O/N=C(\N)Cc2ccc(Cl)cc2Cl)cc1OC 24.9%, CCC(C)(C)C1CCC(=NNC(=O)c2ccc(Br)o2)CC1 (configuration not stated) 12.3%, Cc1ccc2nc(-c3ccc(NC(=O)c4cccnc4)cc3)oc2c1 18.4%, COc1cc(NC(=O)C2=C(C)OCCS2)c(Cl)cc1C(=O)NCCN1CCN(C)CC1 11.7%, CC1=C/C(=N\OS(=O)(=O)c2ccccc2)C=CC1=O 30.6%, Cc1ccccc1-n1nnc2c(=O)oc3ccccc3c21 7.92%
